Experiments:
[1] = Solubility in water; type: physicochemical; conditions: read-out: S
[2] = tested on: B16; test: Concentration required to inhibit the proliferation of B16 melanoma cells was determined; type: functional, cell-based; conditions: Mus musculus
[3] = tested on: B16; test: Percentage change in cell number of B16 melanoma cells treated with 10e-5 M dose; type: functional, Mus musculus
Method in brief: (§1)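 B16 melanoma cells exposed to 10⁻⁵ or 10⁻⁶ M compound for 8 h, then rinsed three times with fresh medium. Cells then grown in drug-free medium for 48 h and counted. Result given as percent change relative to the cell number at time zero. Controls are the average of three experiments.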

[4] = tested on: B16; test: Percentage change in cell number of B16 melanoma cells treated with 10e-6 M dose; type: functional, Mus musculus; method in brief: as §1
[5] = tested on: B16; test: Relative effect on B16 melanoma cell proliferation was determined [IC50 (taxol)/IC50 (derivative)]; type: functional, Mus musculus
[6] = organism: Bos taurus; test: Relative effect on microtubular assembly (Tubulin polymerized by derivative/tubulin polymerized by taxol); type: functional
Method in brief: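 Bovine brain tubulin, purified from microtubule-associated proteins by phosphocellulose chromatography, used at 10 μM. Turbidity followed at 350 nm. Polymer pelleted at 200000g, 37 °C, 4 min, depolymerized on ice, and protein measured by Bradford.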

[7] = tested on: Mus musculus; test: Initial average tumor weight was measured in mice induced with human mammary carcinoma at a dose of 42 mg/Kg; type: functional
Method in brief: (§2)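 MX-1 human mammary carcinoma xenograft implanted under the renal capsule of mice. The study was run at the National Cancer Institute following the procedures of NIH Publication No. 84-2635. Average tumor weight was recorded at the start and end of treatment, and survivors were counted after 11 days. Dosed groups were compared with an untreated control group.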

[8] = tested on: Mus musculus; test: Initial average tumor weight was measured in mice induced with human mammary carcinoma at a dose of 5.25 mg/Kg; type: functional; method in brief: as §2
[9] = tested on: Mus musculus; test: Initial average tumor weight was measured in mice induced with human mammary carcinoma at a dose of 10.5 mg/Kg; type: functional; method in brief: as §2
[10] = tested on: Mus musculus; test: Number of survivors after 11 days at a dose of 10.5 mg/Kg tested in 6 mice; type: functional; method in brief: as §2
[11] = tested on: Mus musculus; test: Tumor growth or regression measured as Percent treated by control at a dose of 42 mg/Kg to mice with MX-1 xenograft; type: functional
Method in brief: (§3)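 Subrenal capsule MX-1 mammary xenograft in mice, run at the National Cancer Institute per NIH Publication No. 84-2635. %T/C = (Δ tumor weight treated / Δ tumor weight control) × 100 where tumors grew. Where tumors regressed, %T/C = (Δ tumor weight treated / initial control tumor weight) × 100.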

[12] = tested on: Mus musculus; test: Tumor growth or regression measured as Percent treated by control at a dose of 5.25 mg/Kg to mice with MX-1 xenograft; type: functional; method in brief: as §3
[13] = tested on: Mus musculus; test: Tumor growth or regression measured as Percent treated by control at a dose of 10.5 mg/Kg to mice with MX-1 xenograft; type: functional; method in brief: as §3
[14] = tested on: Mus musculus; test: Number of survivors after 11 days at a dose of 42 mg/Kg tested in 5 mice; type: functional; method in brief: as §2
[15] = tested on: Mus musculus; test: Number of survivors after 11 days at a dose of 5.25 mg/Kg tested in 6 mice; type: functional; method in brief: as §2
[16] = tested on: Mus musculus; test: Final average tumor weight was measured in mice induced with human mammary carcinoma at a dose of 10.5 mg/Kg; type: functional; method in brief: as §2
[17] = tested on: Mus musculus; test: Final average tumor weight was measured in mice induced with human mammary carcinoma at a dose of 42 mg/Kg; type: functional; method in brief: as §2
[18] = tested on: Mus musculus; test: Final average tumor weight was measured in mice induced with human mammary carcinoma at a dose of 5.25 mg/Kg; type: functional; method in brief: as §2
[19] = tested on: Mus musculus; test: Antitumor activity of taxoland the derivative against mammary carcinoma xenograft in mice; type: functional
Method in brief: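 MX-1 human mammary carcinoma xenograft implanted under the renal capsule in mice. Study run at the National Cancer Institute following NIH Publication No. 84-2635. Tumor weights recorded at the start and at the end. Survivors counted after 11 days. %T/C = (Δ tumor weight treated/Δ tumor weight control) × 100 where the tumor grows, and (Δ tumor weight treated/initial control tumor weight) × 100 where it regresses.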

For `CC(=O)O[C@H]1C(=O)[C@]2(C)[C@@H](OC(=O)CN(C)C)C[C@H]3OC[C@@]3(OC(C)=O)[C@H]2[C@H](OC(=O)c2ccccc2)[C@]2(O)C[C@H](OC(=O)[C@H](OC(=O)CN(C)C)[C@@H](NC(=O)c3ccccc3)c3ccccc3)C(C)=C1C2(C)C.CS(=O)(=O)O.CS(=O)(=O)O`, the solubility [1] was greater than 8.11 mM, the IC50 [2] was 42 nM and the “Change in cell number” value [3] was -72%. The “Change in cell number” value [4] was 137%, the Relative effect [5] was 0.45 and the Relative effect [6] was 0.42. The “Initial average tumor weight” value [7] was 0.66 mg, the “Initial average tumor weight” value [8] was 0.71 mg and the “Initial average tumor weight” value [9] was 0.59 mg. It also gave a No. of survivors [10] of 5, a T/C [11] of 144% and a T/C [12] of 70%. For the same compound, the T/C [13] was 193%, the No. of survivors [14] was 4 and the No. of survivors [15] was 6. For the same compound, the “Final average tumor weight” value [16] was 5.55 mg, the “Final average tumor weight” value [17] was 4.35 mg and the “Final average tumor weight” value [18] was 2.51 mg. The Relative antitumor activity [19] was 4.

From ChEMBL document CHEMBL1126013, “Synthesis and evaluation of some water-soluble prodrugs and derivatives of taxol with antitumor activity” (J Med Chem, 1992)
